# Screening data as filed in PubChem.
# Only some compounds are listed: those with a hit (about 2.4% of all), similar ones and a draw of the others.
# Rpn11 inh: Rpn11 (PSMD14) deubiquitinase inhibitors, primary screen, biochemical, fluorescence polarization, uHTS; 26S proteasome non-ATPase regulatory subunit 14 (Homo sapiens), O00487; AID 588493, 2011; actives 0.59% (n = 360,000); inhibition, % at 20 µM; human 26S proteasome, Ub4-pepOG fluorescence polarization; 20S core pre-blocked with epoxomicin;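 active means inhibition at 20 µM, scaled to each plate's controls, above about 33%, limit read from the data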
# Neddylation inh: inhibitors of cullin neddylation, primary screen, biochemical, TR-FRET, uHTS, NAE and Ubc12. NEDD8-conjugating enzyme Ubc12 (Homo sapiens) + NEDD8-activating enzyme E1 regulatory …. inhibition, % at 25 µM. actives 0.58% (n = 360,000). AID 651699, 2012; in the data active means inhibition above about 36%
# Target sequence (P61081 whole entry, looked up): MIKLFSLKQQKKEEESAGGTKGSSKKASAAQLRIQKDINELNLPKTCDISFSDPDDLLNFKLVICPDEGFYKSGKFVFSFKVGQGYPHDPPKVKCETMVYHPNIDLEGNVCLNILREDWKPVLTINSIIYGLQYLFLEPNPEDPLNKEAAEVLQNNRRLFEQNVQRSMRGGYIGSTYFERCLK
# Target sequence (Q13564 whole entry, looked up): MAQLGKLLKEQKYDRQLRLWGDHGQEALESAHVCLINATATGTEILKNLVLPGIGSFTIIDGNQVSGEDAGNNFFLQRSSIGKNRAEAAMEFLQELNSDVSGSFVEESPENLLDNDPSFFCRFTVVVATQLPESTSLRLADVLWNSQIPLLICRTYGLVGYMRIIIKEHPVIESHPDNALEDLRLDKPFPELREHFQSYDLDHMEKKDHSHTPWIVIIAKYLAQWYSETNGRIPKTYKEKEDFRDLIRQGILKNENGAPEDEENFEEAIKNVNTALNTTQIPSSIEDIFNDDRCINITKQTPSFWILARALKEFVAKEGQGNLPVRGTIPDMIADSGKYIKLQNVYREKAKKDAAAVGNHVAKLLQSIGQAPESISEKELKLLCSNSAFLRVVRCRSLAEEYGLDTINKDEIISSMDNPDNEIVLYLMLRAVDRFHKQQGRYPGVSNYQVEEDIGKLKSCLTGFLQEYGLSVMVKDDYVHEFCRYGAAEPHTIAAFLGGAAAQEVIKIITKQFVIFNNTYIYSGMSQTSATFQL
# PREPL inh: PREPL enzyme inhibitors, primary screen, biochemical, fluorescence polarization; recombinant PREPL, fluorescence polarization activity-based probe; AID 2751, 2010; Prolyl endopeptidase-like (Homo sapiens), Q4J6C6; inhibition, % at 5.96 µM; actives 0.68% (n = 320,000); in the data active means inhibition above about 43%;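 further: 0% = enzyme with DMSO and 100% = wells lacking enzyme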
# HNF4A DNA FP: change in binding of human HNF4A to DNA, primary screen, biochemical, fluorescence polarization, FITC-DNA. Hepatocyte nuclear factor 4-alpha (Homo sapiens), P41235. 1 h. activity change, % at 10 µM. actives 0.3% (n = 360,000); in the data active means activity change above about 30%, passing the limit was not always enough
# TbMetRS inhib: T. brucei MetRS inhibitors, primary screen, biochemical, luminescence; methionyl-tRNA synthetase (Trypanosoma brucei brucei); purified T. brucei MetRS, ATP depletion, Kinase-Glo luminescence; inhibition, % at 11.9 µM; actives 0.4% (n = 360,000);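 active means inhibition above a per-plate cutoff of the control wells' mean inhibition plus 3 SD, cut at about 5.5% in these data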;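 further: 0% = DMSO wells median and 100% = median of wells with control inhibitor compound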
#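 Material – parasite MetRS enzyme · Medium – HEPES-MgCl2-KCl buffer plus DTT, spermine, BSA, pyrophosphatase · Reagent – ATP, methionine and E. coli bulk tRNA substrates · Times – 15 min enzyme-compound preincubation, 2 h reaction, 10 min detection, 25 °C · Measured by – luminescence of leftover ATP · Evaluation – percent inhibition relative to median high and low control wells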
# CSN inh: inhibitors of CSN-mediated cullin deneddylation, primary screen, biochemical, fluorescence polarization, uHTS. COP9 signalosome complex subunit 5 (Homo sapiens), Q92905. Purified CSN, SCF-Nedd8-OG deneddylation. inhibition, % at 12.5 µM. actives 0.38% (n = 360,000);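 active means pattern-corrected inhibition above about 35%, with an unprinted fluorescence ratio check between 0.5 and 1.5, limit read from the data, passing the limit was not always enough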;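 further: 0% = enzyme with substrate and 100% = substrate without enzyme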
#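 Assay system: Purified human Csn5 enzyme expressed in HEK293T cells | Amount: Enzyme 0.24 nM | Measured by: Fluorescence polarization readout | Medium: Tris/NaCl/DTT buffer, pH 7.5 | Compound dosing: One concentration, 12.5 µM, 0.25% DMSO | Times: 90 min incubation of compound, enzyme and substrate at room temperature | Control set: no-enzyme wells high, enzyme-with-substrate wells low | Read-out: % inhibition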
# Rpn11 confirm: Rpn11 (PSMD14) deubiquitinase inhibitors, confirmation, biochemical, fluorescence polarization, single concentration; shares compounds with Rpn11 inh; purified human 26S proteasome, Ub4-pepOG fluorescence polarization; proteasome pretreated with epoxomicin; inhibition, % at 20 µM; actives 29% (n = 1,900); AID 602318, 2012
# MMP-2 inh: MMP-2 enzyme inhibition, confirmation, counter-screen for RPN11 inhibitor project, biochemical, fluorescence, single concentration; recombinant MMP-2, FRET peptide cleavage fluorescence; actives 4% (n = 1,900); AID 602330, 2012; inhibition, % at 20 µM; shares compounds with Rpn11 inh;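 further: human MMP-2 activated beforehand with APMA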
# Thrombin FP: bovine thrombin protease inhibition, confirmation, counter-screen for Rpn11 inhibitor project, biochemical, fluorescence polarization, single concentration; shares compounds with Rpn11 inh; bovine thrombin cleavage of Ub4-pepOG; inhibition, % at 20 µM; actives 13% (n = 1,900); AID 602333, 2012;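 active means mean inhibition at least 40% at 20 µM, or signal 3 deviations below plate average, so some actives read negative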;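 further: plate controls were thrombin with DMSO for no effect and buffer wells lacking thrombin for full effect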
# Numbers without * were called inactive; nt = no result given; + = active, no number. Unless noted, no stated cut-off is given here; in the data, active means inhibition above about 40%; inactive means the rest.
SMILES,Rpn11 inh,Neddylation inh,PREPL inh,HNF4A DNA FP,TbMetRS inhib,CSN inh,Rpn11 confirm,MMP-2 inh,Thrombin FP
O=C(Nc1ccc(-c2cn3ccccc3n2)cc1)c1ccc(Cl)cc1,19,36,-13,-1,0,4,nt,nt,nt
O=C(Nc1ccccc1-c1nnc(SCc2ccc(Cl)cc2)o1)c1ccccc1,66*,8,-11,8,0,6,-10,13,-6
COC(=O)c1nc[nH]c1[N+](=O)[O-],-6,-13,nt,-1,0,0,nt,nt,nt
CCOc1ccc2nc(SCC(=O)NCc3ccc(OC)cc3)[nH]c2c1,-4,-4,nt,1,0,-2,nt,nt,nt
COC(=O)CCCC1=CC2=CC(=O)C(C)(OC(=O)c3cccs3)C(=O)C2=CN1CCc1ccccn1 (centres undefined),-12,-25,13,0,0,-5,nt,nt,nt
COc1ccc(Nc2nc(-c3cccs3)cs2)c(OC)c1,30*,-2,14,10,0,-3,-15,-11,-7
CC(=O)Nc1ccc(NC(=O)c2ccco2)cc1,-4,5,-11,4,-1,-1,nt,nt,nt
COc1cc(NC(=O)CCNS(=O)(=O)c2cc(Br)cnc2N)cc(OC)c1,-8,5,5,5,0,-5,nt,nt,nt
COc1ccc(N2C(=O)c3ccc(NC(C)=O)cc3C2=O)cc1,41*,-28,-2,28,0,3,-18,31,-22
Cc1cccc(NC(=O)c2sc3nc(-c4ccccc4)cn3c2C)n1,55*,-95,12,15,0,15,9,-29,-7
COc1ccc(C(=O)NNC(=S)NC(=O)c2ccco2)cc1,5,-14,0,-3,0,1,nt,nt,nt
COc1nc(Nc2nc3ccccc3c(=O)[nH]2)nc2ccc(C)cc12,43*,14,2,275*,-1,8,16,-6,5
Cc1ccsc1/C=C1\Oc2cc(O)ccc2C1=O,-34,14,nt,-48,0,-41,nt,nt,nt
Cc1nnsc1C(=O)NC1CCCc2c1cnn2-c1ccc(F)cc1F (centres undefined),42*,6,-1,6,0,-3,12,-48,-3
O=C1CSC(=S)N1N=Cc1c[nH]c2ccc(Br)cc12,61*,-3,nt,19,1,6,25,20,17
C/C(=N\Nc1ccc(C#N)cc1[N+](=O)[O-])c1ccc(C)o1,64*,-4,2,-50,0,0,-9,-26,-16
CN(C)c1ccc(CNC(=O)C2Cc3c(-c4ccccc4Oc4ccccc4)ccnc3O2)cc1 (centres undefined),-1,8,nt,3,0,-3,nt,nt,nt
Cc1cc(Cl)ccc1Oc1ccccc1C(=O)CC#N,56*,-8,8,-3,0,-9,28,22,25
COc1ccc(Cc2c(-c3ccc(C)cc3)nc3c(C)cc(Br)cn23)c(C)c1,49*,-170,nt,18,0,8,22,16,13
COC(=O)C1=C(C)N(CCc2ccc(OC)c(OC)c2)C(=O)/C1=C\N(C)C,60*,-3,-5,-1,0,2,-10,5,-11
O=c1cc(Cl)[nH]c(=O)n1CCNc1ncc(C(F)(F)F)cc1Cl,82*,2,2,50*,0,37*,99*,7,87*
COc1ccc(Cl)cc1NC(=O)c1cc(-c2ccco2)on1,46*,28,-9,19,0,20,12,-15,2
COc1cc([N+](=O)[O-])cc(/C=N/NC(=O)c2cncc(Br)c2)c1O,60*,-37,-5,10,0,12,49*,16,29
O=C(O)CCc1ccc(-c2ccc(F)cc2)n1CC1CCCO1 (centres undefined),3,29,8,6,-1,-1,nt,nt,nt
CCc1nc2c(OCC(=O)C(C)(C)C)cccn2c1N(C=O)Cc1ccc(OC)cc1,0,0,nt,2,0,-1,nt,nt,nt
SMILES,Rpn11 inh,Neddylation inh,PREPL inh,HNF4A DNA FP,TbMetRS inhib,CSN inh,Rpn11 confirm,MMP-2 inh,Thrombin FP
O=C(Cn1c(O)c(/C=C2\C=Nc3ccccc32)sc1=O)N1CCOCC1,-5,-17,-54,1,0,-3,nt,nt,nt
COc1ccc(S(=O)(=O)N2CCCCC2)cc1NC(=O)c1[nH]c(C)c(C(C)=O)c1C,-3,-6,3,2,0,2,nt,nt,nt
C=CCn1nc([N+](=O)[O-])nc1Sc1cccc2cccnc12,67*,-26,8,-5,0,-14,28,3,-15
COC(=O)/C=c1/s/c(=C(\C#N)C(=O)NCc2ccco2)n(-c2ccc(C)cc2)c1=O,57*,-13,13,5,-1,31,11,-12,20
C/C(=N\Nc1ccc([N+](=O)[O-])cc1)c1cc2ccccc2o1,108*,-22,32,56*,0,25,60*,-47,35
CCc1ccc(N=Nc2ccc(O)c3[nH]cnc23)cc1,42*,-137,18,42*,0,21,34,-25,31
O=C(N/N=C(\c1ccccc1)c1cccnc1)c1cc(O)ccc1O,nt,nt,7,nt,nt,nt,nt,nt,nt
Cc1cc(C)c(S(=O)(=O)n2ccc(-c3ccc(OCCN(C)c4ccccn4)cc3)n2)c(C)c1,92*,0,6,2,0,3,-39,-14,-13
Cc1nc2cc(-c3ccsc3-n3c(C)ccc3C)[nH]n2c(=O)c1Cl,10,13,24,-9,-1,51,nt,nt,nt
